In ChEMBL document CHEMBL4619772 (J Med Chem, 2020):

Assays:
[1] = system: A549; assay: Inhibition of pseudotyped HIV/MARV GP infected in human A549 cells assessed as reduction in virus entry at 12.5 uM measured after 48 hrs by luciferase reporter gene assay relative to control; format: cell-based; conditions: Marburgvirus
Procedure, shortened: (§1)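 Low-passage A549 cells are infected with HIV-based pseudovirions carrying EBOV or MARV GP and a luciferase reporter, with or without compound at 12.5 μM. […] Toremifene is the positive control.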

[2] = system: A549; assay: Inhibition of pseudotyped HIV/EBOV GP infected in human A549 cells assessed as reduction in virus entry at 12.5 uM measured after 48 hrs by luciferase reporter gene assay relative to control; format: cell-based; conditions: Ebolavirus; procedure, shortened: as §1
[3] = Inhibition of pseudotyped HIV/MARV GP infected in human A549 cells assessed as reduction in virus entry measured after 48 hrs by luciferase reporter gene assay; format: cell-based, Marburgvirus; conditions: Orthomarburgvirus, A549, 48 h
[4] = Inhibition of pseudotyped HIV/EBOV GP infected in human A549 cells assessed as reduction in virus entry measured after 48 hrs by luciferase reporter gene assay; format: cell-based, Ebolavirus; conditions: Orthoebolavirus, A549, 48 h
[5] = Selectivity index, ratio of CC50 for human A549 cells to EC50 for HIV/EBOV-GP infected in human A549 cells; format: toxicity, cell-based; conditions: read-out: Ratio CC50/EC50
Procedure, shortened: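 Ratio CC50/EC50. CC50 is A549 cytotoxicity by CellTiter 96 aqueous nonradioactive cell proliferation assay.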

[6] = Selectivity index, ratio of CC50 for human HeLa cells to EC50 for Ebola virus 1976 Mayinga in human HeLa cells; format: toxicity, cell-based; conditions: read-out: Ratio CC50/EC50
[7] = Metabolic stability in Sprague-Dawley rat pooled plasma assessed as parent compound remaining at 20 uM after 60 mins by HPLC analysis; format: ADME, cell-free; conditions: read-out: Stability
Procedure, shortened: (§2)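 Stability is reported as % of compound remaining after 60 min incubation in plasma or liver microsomes, relative to t0.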

[8] = Metabolic stability in human liver microsomes assessed as parent compound remaining after 60 mins in presence of NADPH by HPLC analysis; format: ADME, Microsome; conditions: read-out: Stability; procedure, shortened: as §2
[9] = Metabolic stability in human pooled plasma assessed as parent compound remaining at 20 uM after 60 mins by HPLC analysis; format: ADME, cell-free; conditions: read-out: Stability; procedure, shortened: as §2
[10] = system: Marburgvirus; assay: Antiviral activity against Marburg virus Lake Victoria, 2005 Angola infected in human HeLa cells pretreated for 1 hr followed by virus infection measured after 24 hrs by Hoechst staining-based immunofluorescence assay; format: functional, organism-based, Lake Victoria marburgvirus; conditions: Orthomarburgvirus, Angola2005, HeLa
[11] = Metabolic stability in Fischer F344 rat liver microsomes assessed as parent compound remaining after 60 mins in presence of NADPH by HPLC analysis; format: ADME, Microsome; conditions: read-out: Stability; procedure, shortened: as §2
[12] = system: Zaire ebolavirus; assay: Antiviral activity against Ebola virus 1976 Mayinga infected in human HeLa cells pretreated for 1 hr followed by virus infection measured after 24 hrs by Hoechst staining-based immunofluorescence assay; format: functional, organism-based

Compound | inhibition [1] | inhibition [2] | EC50 [3] | EC50 [4] | selectivity ratio [5] | also measured
CC(c1ccc(C(=O)NCC2COC3(CCCCC3)O2)cc1)N1CCCCC1 (stereo not given) | 37.2% | 56% |  |  |  | 
O=C(O)c1ccc(NC(=O)c2ccc(CN3CCCCC3)cc2)cc1 | 10.3% | 3.12% |  |  |  | 
O=C(Nc1ccc(Cl)c(C(F)(F)F)c1)c1ccc(CN2CCCCC2)cc1 | 98.2% | 99.6% | 1240 nM | 1520 nM | 7 | 
CNS(=O)(=O)c1ccc(NC(=O)c2ccc(CN3CCCCC3)cc2)cc1 | 3.3% | 0% |  |  |  | 
COC(=O)c1ccc2c(c1)CCN2C(=O)c1ccc(CN2CCCCC2)s1 | 0% | 38.9% |  |  |  | 
CS(=O)(=O)Nc1ccc(NC(=O)c2ccc(CN3CCCCC3)cc2)cc1 | 6.81% | 3.91% |  |  |  | 
N#Cc1ccc(NC(=O)c2ccc(CN3CCCCC3)cc2)cc1 | 12.4% | 0% |  |  |  | 
O=C(Nc1ccc(C(F)(F)F)cc1)c1ccc(CN2CCCCC2)s1 | 70% | 80.2% | 3650 nM | 5600 nM | 9 | 
CC(c1ccc(C(=O)Nc2ccc(C3CCCCC3)cc2)cc1)N1CCCCC1 (stereo not given) | 88.9% | 99.3% | 850 nM | 330 nM | 390 | selectivity ratio [6]: 54; remaining at 1 h, 20 µM [7]: 82%; remaining at 1 h [8]: 31%; remaining at 1 h, 20 µM [9]: 88%; EC50 [10]: 5560 nM; remaining at 1 h [11]: 24%; EC50 [12]: 1800 nM
CC(c1ccc(C(=O)N2CC(C(C)(C)C)c3ccccc32)cc1)N1CCCCC1 (stereo not given) | 92.8% | 99.9% | 3180 nM | 160 nM | 224 | selectivity ratio [6]: 137; remaining at 1 h, 20 µM [7]: 2%; remaining at 1 h [8]: 2%; remaining at 1 h, 20 µM [9]: 88%; EC50 [10]: 6320 nM; remaining at 1 h [11]: 0%; EC50 [12]: 870 nM
COC(=O)c1ccc(NC(=O)c2ccc(CN3CCCCC3)s2)cc1 | 27.2% | 33.8% |  |  |  | 
O=C(c1ccc(CN2CCCCC2)cc1)N1CCc2ccc(Cl)cc21 | 42.4% | 81.5% | 2310 nM | 2220 nM | 14 | 
O=C(Nc1ccc(N2CCC(F)(F)CC2)cc1)c1ccc(CN2CCCCC2)cc1 | 88.8% | 99.7% | 1880 nM | 820 nM | 69 | 
CC(c1ccc(C(=O)NCCOC2CCCCC2)cc1)N1CCCCC1 (stereo not given) | 42.5% | 52.4% |  |  |  | 
O=C(c1ccc(CN2CCCCC2)cc1)N1CCc2ccc(F)cc21 | 13.5% | 20.1% |  |  |  | 
O=C(c1ccc(CN2CCCCC2)cc1)N1CCc2ccc(C(F)(F)F)cc21 | 59.2% | 83.7% | 1460 nM | 1680 nM | 38 | selectivity ratio [6]: 39; remaining at 1 h, 20 µM [7]: 0%; remaining at 1 h [8]: 31%; remaining at 1 h, 20 µM [9]: 85%; EC50 [10]: 8170 nM; remaining at 1 h [11]: 0%; EC50 [12]: 3220 nM
CC(C)c1ccc(NC(=O)c2ccc(CN3CCCCC3)cc2)cc1 | 67.5% | 93.1% | 2100 nM | 2870 nM | 10 | 
O=C(Nc1ccc(C(F)(F)F)cc1)c1ccc(CN2CCCCC2)cc1 | 79.3% | 89.9% | 5700 nM | 3870 nM | 9 | 
O=C(Nc1ccc(C2CCCCC2)cc1)c1ccc(CN2CCCCC2)cc1 | 73.4% | 98.1% | 960 nM | 990 nM | 101 | 
CC(c1ccc(C(=O)N2CCc3ccc(C(F)(F)F)cc32)cc1)N1CCCCC1 (stereo not given) | 76.9% | 95.6% | 1730 nM | 1560 nM | 21 | 
O=C(Nc1ccc(C2CC2)cc1)c1ccc(CN2CCCCC2)cc1 | 66.2% | 74.3% | 2650 nM | 4570 nM | 22 | 

Compound | inhibition [1] | inhibition [2] | EC50 [3] | EC50 [4] | selectivity ratio [5] | also measured
COC(=O)c1cccc(NC(=O)c2ccc(CN3CCCCC3)cc2)c1 | 0% | 0% |  |  |  | 
COC(=O)c1ccc(NC(=O)c2cccc(CN3CCCCC3)c2)cc1 | 5.9% | 13% |  |  |  | 
CS(=O)(=O)c1ccc(NC(=O)c2ccc(CN3CCCCC3)cc2)cc1 | 17.4% | 0% |  |  |  | 
CN(C)CCOc1ccc(/C(=C(/CCCl)c2ccccc2)c2ccccc2)cc1 [TOREMIFENE] |  |  |  | 90 nM |  | EC50 [10]: 3250 nM; EC50 [12]: 670 nM
O=C(c1ccc(CN2CCCCC2)cc1)n1ccc2ccc(C(F)(F)F)cc21 | 0% | 0% |  |  |  | 
COC(=O)c1ccc(NC(=O)c2ccc(C(=O)N3CCCCC3)cc2)cc1 | 0% | 12.9% |  |  |  | 
O=C(Nc1ccc(C(F)(F)F)c(Cl)c1)c1ccc(CN2CCCCC2)cc1 | 98.5% | 99.7% | 2050 nM | 2340 nM | 9 | 
COC(=O)c1ccc(NC(=O)c2ccc(CN3CCOCC3)cc2)cc1 | 68.8% | 57.2% |  |  |  | 
O=C(NCC1CCC(F)(F)CC1)c1ccc(CN2CCCCC2)cc1 | 23% | 42.9% |  |  |  | 
O=C(c1ccc(CN2CCCCC2)cc1)N1CCc2cc(C(F)(F)F)ccc21 | 49.6% | 56.4% |  |  |  | 
COC(=O)c1ccc2c(c1)CCN2C(=O)c1ccc(CN2CCCCC2)cc1 | 51.2% | 41.7% |  |  |  | 
O=C(c1ccc(CN2CCCCC2)cc1)N1CC2(CC2)c2ccccc21 | 34.4% | 74.5% |  |  |  | 
O=C(Nc1ccc(C(F)(F)F)nc1)c1ccc(CN2CCCCC2)cc1 | 9.4% | 5.4% |  |  |  | 
COC(=O)c1ccc(NC(=O)c2ccc(CN3CCN(C)CC3)cc2)cc1 | 30.3% | 29.4% |  |  |  | 
COC(=O)c1ccc2c(c1)CCCN2C(=O)c1ccc(CN2CCCCC2)cc1 | 0% | 25.1% |  |  |  | 
N#CC(c1ccc(NC(=O)c2ccc(CN3CCCCC3)cc2)cc1)C1CCCC1 (stereo not given) | 94% | 96.8% | 1630 nM | 730 nM | 99 | 
CC1(C)CN(C(=O)c2ccc(CN3CCCCC3)cc2)c2ccccc21 | 21.4% | 87.3% | 2900 nM | 2220 nM | 33 | 
O=C(NCCC1CCCCC1)c1ccc(CN2CCCCC2)cc1 | 27.3% | 90.9% | 7740 nM | 2320 nM | 25 | 
O=C(Nc1cccc(C(F)(F)F)c1)c1ccc(CN2CCCCC2)cc1 | 57.5% | 82.2% | 1410 nM | 2970 nM | 15 | 
O=C(Nc1ccc(C2CCCCC2)cc1)c1ccc(CN2CCCCC2)c(F)c1 | 71% | 96.1% | 1330 nM | 380 nM | 382 | selectivity ratio [6]: 128; remaining at 1 h, 20 µM [7]: 86%; remaining at 1 h [8]: 28%; remaining at 1 h, 20 µM [9]: 87%; EC50 [10]: 16600 nM; remaining at 1 h [11]: 23%; EC50 [12]: 1040 nM
